Results reported in ChEMBL document CHEMBL4251593, “Nontoxic combretafuranone analogues with high in vitro antibacterial activity” (Eur J Med Chem, 2018).
Values after ≈ are worked out from the molar mass of the structure shown.

What was measured:
PC-3 [1] = assay: Cytotoxicity against human PC3 cells assessed as reduction in cell viability after 48 hrs by ATPlite-based luminescent assay; details: PC-3, 48 h
Outline: (§1)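 Cells were grown […] with 10% FBS, glutamax, NEAA and pen/strep at 37 °C, 5% CO2. Media were DMEM for RPE-1, HepG2 and BJ (BJ plus 10 ng/ml bFGF), F-12K for PC3, and IMDM for K562/HL-60. Cells were seeded at 500 per well and dosed from DMSO at 12 concentrations, 40 µM to 1 nM, in triplicate. After 48 h, intracellular ATP was read by luminescence. ED50 was obtained by variable-slope nonlinear regression.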

HL-60 [2] = assay: Cytotoxicity against human HL60 cells assessed as reduction in cell viability after 48 hrs by ATPlite-based luminescent assay; details: HL-60, 48 h; outline: as §1
[3] = tested on: Staphylococcus epidermidis; assay: Antibacterial activity against Staphylococcus epidermidis HK6966/08 clinical isolate after 24 hrs by microdilution assay; type: functional; details: HK6966/08, 24 h
TERT-RPE1 [4] = assay: Induction of apoptosis in human RPE1 cells assessed as caspase 3/7 activity after 24 hrs by caspase-glo luminescent assay; type: cell-based; details: RPE-1, 24 h
Outline: (§2)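 Cells were seeded at 500 per well in their growth media and exposed to 12 concentrations from 40 µM to 1 nM, delivered from DMSO, in triplicate. After 24 h, caspase-3/7 activity was read by Caspase-Glo luminescence. Data were normalized and ED50 was fitted by variable-slope nonlinear regression.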

Escherichia coli [5] = assay: Antibacterial activity against Escherichia coli ATCC 8739 after 48 hrs by microdilution assay; type: functional; details: ATCC 8739, 48 h
Outline: (§3)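 Broth microdilution in Mueller-Hinton medium buffered to pH 7.4 (±0.2), with DMSO as diluent at no more than 2% final. Compounds were tested as 2-fold serial dilutions from 2000 to 0.488 µmol/l. The inoculum was 0.5 McFarland (1.5×10^8 cfu/ml). Plates were held at 37 °C and read visually at 24 and 48 h. MIC was taken as 95% growth inhibition versus control, determined twice in duplicate.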

Staphylococcus aureus [6] = assay: Antibacterial activity against methicillin-resistant Staphylococcus aureus HK5996/08 clinical isolate after 24 hrs by microdilution assay; type: functional; details: HK5996/08, 24 h
BJ = assay: Cytotoxicity against human BJ cells assessed as reduction in cell viability after 48 hrs by ATPlite-based luminescent assay; outline: as §1
PC-3 [7] = assay: Induction of apoptosis in human PC3 cells assessed as caspase 3/7 activity after 24 hrs by caspase-glo luminescent assay; type: cell-based; details: PC-3, 24 h; outline: as §2
Pseudomonas aeruginosa [8] = assay: Antibacterial activity against Pseudomonas aeruginosa ATCC 9027 after 24 hrs by microdilution assay; type: functional; details: ATCC 9027, 24 h; outline: as §3
K562 [9] = assay: Induction of apoptosis in human K562 cells assessed as caspase 3/7 activity after 24 hrs by caspase-glo luminescent assay; type: cell-based; details: K562, 24 h; outline: as §2
[10] = tested on: Staphylococcus epidermidis; assay: Antibacterial activity against Staphylococcus epidermidis HK6966/08 clinical isolate after 48 hrs by microdilution assay; type: functional; details: HK6966/08, 48 h
Staphylococcus aureus [11] = assay: Antibacterial activity against Staphylococcus aureus ATCC 6538 after 24 hrs by microdilution assay; type: functional; details: ATCC 6538, 24 h
Staphylococcus aureus [12] = assay: Antibacterial activity against Staphylococcus aureus ATCC 6538 after 48 hrs by microdilution assay; type: functional; details: ATCC 6538, 48 h
Enterococcus sp. [13] = assay: Antibacterial activity against Enterococcus sp. HK14365/08 clinical isolate after 48 hrs by microdilution assay; type: functional; details: HK14365/08, 48 h
HepG2 [14] = assay: Cytotoxicity against human HepG2 cells assessed as reduction in cell viability after 48 hrs by ATPlite-based luminescent assay; details: HepG2, 48 h; outline: as §1
Enterococcus sp. [15] = assay: Antibacterial activity against Enterococcus sp. HK14365/08 clinical isolate after 24 hrs by microdilution assay; type: functional; details: HK14365/08, 24 h
Klebsiella pneumoniae [16] = assay: Antibacterial activity against Klebsiella pneumoniae HK11750/08 clinical isolate after 48 hrs by microdilution assay; type: functional; details: HK11750/08, 48 h
MCF7 = assay: Cytotoxicity against human MCF7 cells assessed as reduction in cell viability after 48 hrs by ATPlite-based luminescent assay; details: MCF7, 48 h
Klebsiella pneumoniae [17] = assay: Antibacterial activity against Klebsiella pneumoniae HK14368/08 clinical isolate after 48 hrs by microdilution assay; type: functional; details: HK14368/08, 48 h
Klebsiella pneumoniae [18] = assay: Antibacterial activity against Klebsiella pneumoniae HK14368/08 clinical isolate after 24 hrs by microdilution assay; type: functional; details: HK14368/08, 24 h
Escherichia coli [19] = assay: Antibacterial activity against Escherichia coli ATCC 8739 after 24 hrs by microdilution assay; type: functional; details: ATCC 8739, 24 h; outline: as §3
Klebsiella pneumoniae [20] = assay: Antibacterial activity against Klebsiella pneumoniae HK11750/08 clinical isolate after 24 hrs by microdilution assay; type: functional; details: HK11750/08, 24 h
Pseudomonas aeruginosa [21] = assay: Antibacterial activity against Pseudomonas aeruginosa ATCC 9027 after 48 hrs by microdilution assay; type: functional; details: ATCC 9027, 48 h; outline: as §3
HL-60 [22] = assay: Induction of apoptosis in human HL60 cells assessed as caspase 3/7 activity after 24 hrs by caspase-glo luminescent assay; type: cell-based; details: HL-60, 24 h; outline: as §2
Staphylococcus aureus [23] = assay: Antibacterial activity against methicillin-resistant Staphylococcus aureus HK5996/08 clinical isolate after 48 hrs by microdilution assay; type: functional; details: HK5996/08, 48 h
K562 [24] = assay: Cytotoxicity against human K562 cells assessed as reduction in cell viability after 48 hrs by ATPlite-based luminescent assay; details: K562, 48 h; outline: as §1
TERT-RPE1 [25] = assay: Cytotoxicity against human RPE1 cells assessed as reduction in cell viability after 48 hrs by ATPlite-based luminescent assay; details: RPE-1, 48 h; outline: as §1
HepG2 [26] = assay: Induction of apoptosis in human HepG2 cells assessed as caspase 3/7 activity after 24 hrs by caspase-glo luminescent assay; type: cell-based; details: HepG2, 24 h; outline: as §2

`O=C1OCC(c2ccccc2)=C1c1ccc(F)cc1` showed an IC50 (PC-3 [1]) greater than 40 µM, an IC50 (HL-60 [2]) greater than 40 µM and an MIC95 [3] of 125 µM (≈ 31.8 µg/mL). The IC50 (TERT-RPE1 [4]) was greater than 40 µM, the MIC95 (Escherichia coli [5]) was greater than 500 µM and the MIC95 (Staphylococcus aureus [6]) was 125 µM (≈ 31.8 µg/mL). It also gave an IC50 (BJ) greater than 40 µM, an IC50 (PC-3 [7]) greater than 40 µM and an MIC95 (Pseudomonas aeruginosa [8]) greater than 500 µM. It also gave an IC50 (K562 [9]) greater than 40 µM, an MIC95 [10] of 125 µM (≈ 31.8 µg/mL) and an MIC95 (Staphylococcus aureus [11]) of 15.6 µM (≈ 3.97 µg/mL). The MIC95 (Staphylococcus aureus [12]) was 15.6 µM (≈ 3.97 µg/mL), the MIC95 (Enterococcus sp. [13]) was greater than 500 µM and the IC50 (HepG2 [14]) was greater than 40 µM. It also gave an MIC95 (Enterococcus sp. [15]) greater than 500 µM, an MIC95 (Klebsiella pneumoniae [16]) greater than 500 µM and an IC50 (MCF7) greater than 40 µM. The MIC95 (Klebsiella pneumoniae [17]) was greater than 500 µM, the MIC95 (Klebsiella pneumoniae [18]) was greater than 500 µM and the MIC95 (Escherichia coli [19]) was greater than 500 µM. It also gave an MIC95 (Klebsiella pneumoniae [20]) greater than 500 µM, an MIC95 (Pseudomonas aeruginosa [21]) greater than 500 µM and an IC50 (HL-60 [22]) greater than 40 µM. It also gave an MIC95 (Staphylococcus aureus [23]) of 125 µM (≈ 31.8 µg/mL), an IC50 (K562 [24]) greater than 40 µM and an IC50 (TERT-RPE1 [25]) greater than 40 µM. For the same compound, the IC50 (HepG2 [26]) was greater than 40 µM.

Work on `COc1ccc(C2=C(c3ccc(OC)c(OC)c3)COC2=O)cc1` yielded an IC50 (PC-3 [1]) of 15.9 µM, an IC50 (HL-60 [2]) greater than 40 µM and an MIC95 [3] greater than 125 µM. It also gave an IC50 (TERT-RPE1 [4]) greater than 40 µM, an MIC95 (Escherichia coli [5]) greater than 125 µM and an MIC95 (Staphylococcus aureus [6]) greater than 125 µM. For the same compound, the IC50 (BJ) was greater than 40 µM, the IC50 (PC-3 [7]) was greater than 40 µM and the MIC95 (Pseudomonas aeruginosa [8]) was greater than 125 µM. For the same compound, the IC50 (K562 [9]) was greater than 40 µM, the MIC95 [10] was greater than 125 µM and the MIC95 (Staphylococcus aureus [11]) was greater than 125 µM. For the same compound, the MIC95 (Staphylococcus aureus [12]) was greater than 125 µM, the MIC95 (Enterococcus sp. [13]) was greater than 125 µM and the IC50 (HepG2 [14]) was greater than 40 µM. It also gave an MIC95 (Enterococcus sp. [15]) greater than 125 µM, an MIC95 (Klebsiella pneumoniae [16]) greater than 125 µM and an IC50 (MCF7) greater than 40 µM. The MIC95 (Klebsiella pneumoniae [17]) was greater than 125 µM, the MIC95 (Klebsiella pneumoniae [18]) was greater than 125 µM and the MIC95 (Escherichia coli [19]) was greater than 125 µM. It also gave an MIC95 (Klebsiella pneumoniae [20]) greater than 125 µM, an MIC95 (Pseudomonas aeruginosa [21]) greater than 125 µM and an IC50 (HL-60 [22]) greater than 40 µM. The MIC95 (Staphylococcus aureus [23]) was greater than 125 µM, the IC50 (K562 [24]) was greater than 40 µM and the IC50 (TERT-RPE1 [25]) was greater than 40 µM. For the same compound, the IC50 (HepG2 [26]) was greater than 40 µM.

`COc1ccc(C2=C(c3ccc4c(c3)OCO4)COC2=O)cc1` showed an IC50 (PC-3 [1]) greater than 40 µM, an IC50 (HL-60 [2]) of 15.5 µM and an MIC95 [3] of 125 µM (≈ 38.8 µg/mL). It also gave an IC50 (TERT-RPE1 [4]) greater than 40 µM, an MIC95 (Escherichia coli [5]) greater than 500 µM and an MIC95 (Staphylococcus aureus [6]) greater than 500 µM. It also gave an IC50 (BJ) greater than 40 µM, an IC50 (PC-3 [7]) greater than 40 µM and an MIC95 (Pseudomonas aeruginosa [8]) greater than 500 µM. It also gave an IC50 (K562 [9]) greater than 40 µM, an MIC95 [10] of 500 µM (≈ 155 µg/mL) and an MIC95 (Staphylococcus aureus [11]) of 7.81 µM (≈ 2.42 µg/mL). For the same compound, the MIC95 (Staphylococcus aureus [12]) was 15.6 µM (≈ 4.85 µg/mL), the MIC95 (Enterococcus sp. [13]) was greater than 500 µM and the IC50 (HepG2 [14]) was greater than 40 µM. For the same compound, the MIC95 (Enterococcus sp. [15]) was greater than 500 µM, the MIC95 (Klebsiella pneumoniae [16]) was greater than 500 µM and the IC50 (MCF7) was greater than 40 µM. The MIC95 (Klebsiella pneumoniae [17]) was greater than 500 µM, the MIC95 (Klebsiella pneumoniae [18]) was greater than 500 µM and the MIC95 (Escherichia coli [19]) was greater than 500 µM. It also gave an MIC95 (Klebsiella pneumoniae [20]) greater than 500 µM, an MIC95 (Pseudomonas aeruginosa [21]) greater than 500 µM and an IC50 (HL-60 [22]) greater than 40 µM. It also gave an MIC95 (Staphylococcus aureus [23]) greater than 500 µM, an IC50 (K562 [24]) of 15.7 µM and an IC50 (TERT-RPE1 [25]) greater than 40 µM. For the same compound, the IC50 (HepG2 [26]) was greater than 40 µM.
